Data set [1] deals with Mus musculus. The data set is described as follows: Antinociceptive activity in C57BL6 mouse model of acute pain assessed as increase in withdrawal latency from radiant heat source at 61 to 196 nmol/kg, po measured after 5 to 120 mins by tail flick assay relative to control. The class given is functional. Put shortly:
(§1)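 Male C57BL6 mice (20–25 g); compound or saline given iv into tail vein (po also tested). Radiant heat on ventral tail, latency to withdrawal/shaking recorded at baseline and 5, 15, 30, 60, 120 min (later points also reported); normalized as %MPE; 8–10 mice per group.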
Background: Thermal pain tests record how soon the animal reacts.

Data set [2] concerns Mus musculus. The data set is described as follows: Antihyperalgesic activity in albino Swiss CD1 IGS mouse model of streptozocin-induced type1 diabetic neuropathic pain assessed as increase in paw withdrawal latency at 0.005 nmol, it administered on day 10 after STZ injection measured at 180 mins post dose by […]. The class given is functional, organism-based. The gist of the method: (§2)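 Male CD-1 mice (30–35 g). CCI: sciatic constriction injury, tested on days 7–16 after surgery. STZ diabetes: single ip streptozocin 200 mg/kg; mice with glucose >300 mg/dL included, tested on day 10. Drug in water for injection, given it (5 µL, L5–L6 lumbar puncture) to conscious mice. von Frey (cutoff 6 g) or cold plate (2 °C, 30 s cutoff, paw lift) at 30, 90, 180 min; 6–8 mice/group.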

Data set [3] in a line: Passive permeability of compound at 500 uM after 4 hrs by BBB-PAMPA. It is filed as ADME. To be noted: read-out: permeability. The gist of the method: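 BBB-PAMPA with porcine brain polar lipids; compound at 500 µM in donor compartment in system solution containing 20% 1-propanol; 4 h at room temperature in humidified box, 25 µm unstirred water layer. Quantified by RP-HPLC, identity by MALDI-TOF; effective permeability and % transport calculated.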
(In general: The PAMPA barrier holds no transporters, so it reflects passive diffusion.)

For data set [4], the system named is Mus musculus. The data set is described as follows: Antihyperalgesic activity in albino Swiss CD1 IGS mouse model of chronic constriction injury-induced neuropathic pain assessed as increase in paw withdrawal latency at 0.0005 nmol, it administered on day 7 to 16 after CCI surgery measured 180 mins post dose by cold plate test. It is filed as functional, organism-based. Put shortly:
as §2

The subject of data set [5] is Rattus norvegicus. The data set is described as follows: Reduction in expiratory time in Sprague-Dawley rat at 6 nmol/kg, iv after 5 to 120 mins by plethysmography method. It is filed as organism-based. To be noted: in vivo. The gist of the method: (§3)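 Male Sprague–Dawley rats (250–350 g) with implanted catheter and intraperitoneal temperature transmitter, dosed iv at T0; 0.9% NaCl as control; N = 6/group. Whole-body barometric plethysmography, ~60 s records at −30, −15, −5, 5–120 min.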

For data set [6], the system named is Rattus norvegicus. As to the kind of experiment: Reduction in tidal volume in Sprague-Dawley rat at 6 nmol/kg, iv after 5 to 120 mins by plethysmography method. The class given is organism-based. The settings on record: in vivo. Put shortly: as §3
The test system of data set [7] is Mus musculus. The data set is described as follows: Antiallodynic activity in albino Swiss CD1 IGS mouse model of streptozocin-induced type1 diabetic neuropathic pain assessed as increase in mechanical threshold for paw withdrawal at 0.005 nmol, it administered on day 10 after STZ injection measured at 180 mins post dose by Von Frey test. The class given is functional, organism-based. Put shortly: as §2

Data set [8] has as its system Mus musculus. The data set is described as follows: Antinociceptive activity in C57BL6 mouse model of acute pain assessed as increase in withdrawal latency from radiant heat source at 31 to 61 nmol/kg, iv measured after 180 to 240 mins by tail flick assay relative to control. The class given is functional. The gist of the method: as §1
For data set [9], the system named is Mus musculus. As to the kind of experiment: Antiallodynic activity in albino Swiss CD1 IGS mouse model of chronic constriction injury-induced neuropathic pain assessed as increase in mechanical threshold for paw withdrawal at 0.0005 nmol, it administered on day 7 to 16 after CCI surgery measured 180 mins post dose by Von Frey test. The class given is functional, organism-based. Put shortly: as §2

The test system of data set [10] is Mus musculus. As to the kind of experiment: Neurotoxicity in intrathecally dosed albino Swiss CD1 IGS mouse assessed as motor impairment measured after 15 to 120 mins post dose by rotarod test. To be noted: in vivo, icv_or_intrathecal. It is filed as toxicity, organism-based. The gist of the method:
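Intrathecal dosing (water for injection, 5 µL) to male CD-1 mice. After three training sessions, mice placed on accelerating rod (2 to 40 rpm over 300 s cutoff); tested 15 and 120 min after injection.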

Data set [11] deals with Mus musculus. The data set is described as follows: Antiallodynic activity in albino Swiss CD1 IGS mouse model of streptozocin-induced type1 diabetic neuropathic pain assessed as increase in mechanical threshold for paw withdrawal at 0.005 nmol, it administered on day 10 after STZ injection measured at 30 mins post dose by Von Frey test. It is filed as functional, organism-based. Put shortly:
as §2

For data set [12], the system named is Rattus norvegicus. As to the kind of experiment: Induction of respiratory depression in Sprague-Dawley rat at 6 nmol/kg, iv after 5 to 120 mins by plethysmography method. It is filed as organism-based. To be noted: in vivo. Put shortly: as §3

Molecules are shown by their SMILES. The source made the active and inactive calls. Numbered stars: 1 amine (or outer) side, 2 acyl side, 3 side chain; on linkers, the order of the positions; unused ones are H or OH. Square brackets hold non-standard residues; d marks the D form. Peptide text beside a SMILES is read from it. X1 = O=C1[C@@H](N[*:1])Cc2ccccc2CN1CCC(=O)[*:2]; Dmt = Cc1cc(O)cc(C)c1C[C@H](N)C(=O)O

Consider `CC[C@H](C)[C@H](NC(=O)[C@H](CCCNC(=N)N)NC(=O)[C@H](Cc1ccc(O)cc1)NC(=O)[C@H](Cc1ccc(O)cc1)NC(=O)[C@H](CCCNC(=N)N)NC(=O)CCN1Cc2ccccc2C[C@H](NC(=O)[C@@H](CCCNC(=N)N)NC(=O)[C@@H](N)Cc2c(C)cc(O)cc2C)C1=O)C(=O)N[C@@H](CCCCN)C(N)=O` (H-[Dmt][dR][X1]RYYRIK-NH2), for which the MPE with Mus musculus [1] is on record as <5%; with Mus musculus [8], 100%. Also, the outcome in the data set with Mus musculus [2], with Mus musculus [4], in the data set on Mus musculus [9] and in the data set on Mus musculus [11] was Active. For the same compound, the Papp at 4 h, 500 µM in data set [3] worked out at 0.11 ×10⁻⁶ cm/s. Moreover, the Activity result in the data set on Rattus norvegicus [5], in the data set with Rattus norvegicus [6], in the data set on Mus musculus [10] and in the data set with Rattus norvegicus [12] was “Non-toxic” in each case. Further, the outcome with Mus musculus [7] was inactive.

The record behind these values is ChEMBL document CHEMBL3808291, “Bifunctional Peptide-Based Opioid Agonist-Nociceptin Antagonist Ligands for Dual Treatment of Acute and Neuropathic Pain” (J Med Chem, 2016).
